TRPC4 block – inhibitors of mouse TRPC4 channel; Q9QUQ5; HEK293 TRPC4beta/mu-opioid, DAMGO-evoked Fluo4 calcium flux; active compounds read low; B-score at 10 µM; 300,000 compounds, 0.39% hits; AID 2247;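 active = B-score over 3 SD under the library average, no early fluorescence shift, positive overall ratio signal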
Target sequence (Q9QUQ5 whole entry, looked up): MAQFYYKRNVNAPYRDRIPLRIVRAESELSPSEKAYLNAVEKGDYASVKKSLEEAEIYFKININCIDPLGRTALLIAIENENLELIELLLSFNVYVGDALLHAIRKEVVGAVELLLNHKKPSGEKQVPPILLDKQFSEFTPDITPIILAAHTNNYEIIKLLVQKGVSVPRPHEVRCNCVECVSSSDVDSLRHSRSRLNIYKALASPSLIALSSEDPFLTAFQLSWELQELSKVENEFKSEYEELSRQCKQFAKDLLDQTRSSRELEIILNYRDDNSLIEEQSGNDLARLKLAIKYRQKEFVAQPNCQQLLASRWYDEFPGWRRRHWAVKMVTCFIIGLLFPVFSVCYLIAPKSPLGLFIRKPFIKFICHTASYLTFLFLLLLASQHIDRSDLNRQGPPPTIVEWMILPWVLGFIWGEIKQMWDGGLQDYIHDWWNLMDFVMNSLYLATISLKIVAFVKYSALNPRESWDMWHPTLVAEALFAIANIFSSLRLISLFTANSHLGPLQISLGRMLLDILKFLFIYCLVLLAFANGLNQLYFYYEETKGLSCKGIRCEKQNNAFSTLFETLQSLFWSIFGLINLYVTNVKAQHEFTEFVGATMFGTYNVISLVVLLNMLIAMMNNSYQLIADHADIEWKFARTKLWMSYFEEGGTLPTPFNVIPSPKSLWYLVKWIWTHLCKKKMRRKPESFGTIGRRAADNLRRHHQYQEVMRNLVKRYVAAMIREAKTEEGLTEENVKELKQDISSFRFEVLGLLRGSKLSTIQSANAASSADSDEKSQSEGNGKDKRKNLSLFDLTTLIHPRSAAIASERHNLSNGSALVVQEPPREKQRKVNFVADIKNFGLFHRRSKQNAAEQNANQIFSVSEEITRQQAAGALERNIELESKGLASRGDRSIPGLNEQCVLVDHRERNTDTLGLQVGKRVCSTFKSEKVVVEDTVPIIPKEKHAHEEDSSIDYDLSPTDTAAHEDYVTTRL
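material = TRPC4beta/mu-opioid receptor HEK293 cell line | probe or stimulus = sequential submaximal and maximal DAMGO stimulation | compound dosing = one concentration per compound | measured by = Fluo4 Ca2+ flux fluorescence | evaluation = integrated fluorescence ratio relative to baseline, converted to per-well B score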
TRPC4 PAM – TRPC4 (mouse) allosteric potentiation; HEK293 TRPC4beta/mu-opioid, DAMGO EC20, Fluo-4 Ca2+ flux; active compounds read high; B-score at 10 µM; 310,000 compounds, 0.42% hits;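 active = B-score of calcium response area above 5 SD of library B-scores, with initial fluorescence ratio within 5 SD of library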;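 also: B-score of integrated fluorescence ratio over time as area under calcium response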
TRPC6 inh – inhibitors of mouse TRPC6 channel | HEK293-TRPC6, membrane potential dye, ACh-evoked depolarization; active compounds read low | B-score at 10 µM | 310,000 compounds, 1.1% hits | AID 2553;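 active = B-score under library mean minus 3 SD, initial fluorescence not abnormally high, positive integrated signal ratio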;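 also: B-score derived from integrated fluorescence ratio over the kinetic read; more negative B-score means stronger inhibition of depolarization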
TRPC6 act – activators of mouse TRPC6 channel | Q61143 | HEK293-TRPC6 membrane potential dye fluorescence; active compounds read high | B-score at 10 µM | 310,000 compounds, 0.13% hits | AID 2550;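 active = B-score of the integrated fluorescence ratio above library mean plus 3 SD, and starting fluorescence ratio within library mean plus 5 SD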;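 also: higher score means more depolarization so channel activation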
TRPC4 act – activators of mouse TRPC4 channel; Q9QUQ5; HEK293 TRPC4beta/mu-opioid, Fluo4 calcium fluorescence; active compounds read high; B-score at 10 µM; 310,000 compounds, 0.49% hits;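 active = B-score above 5 SD of library B-scores, and initial fluorescence ratio not above library mean plus 5 SD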;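 also: positive B-score marks a calcium rise read as TRPC4 activation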
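Material: TRPC4beta and mu-opioid receptor HEK293 stable cells | Incubation: 45 min room-temperature Fluo4 loading, 110 s read | Detection: Kinetic Fluo4 calcium fluorescence | Measure: Integrated baseline-normalised fluorescence ratio, converted to per-well B score | Benchmarks: Low control buffer alone, high control maximal DAMGO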
TRPC4 spec 2 – second selectivity test of TRPC6 inhibitors: effect on mouse TRPC4 | 920 compounds, 42% hits | inhibition, % at 10 µM | shares compounds with TRPC6 inh | AID 2776 | HEK293 TRPC4/MOR, membrane potential dye fluorescence; channel activated by saturating DAMGO dose;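 active = compounds whose fluorescence signal differed from control wells by over 3 SD, either direction, in both duplicate plates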
TRPC4 spec – selectivity of TRPC6 inhibitors: effect on mouse TRPC4; shares compounds with TRPC6 inh; HEK293 TRPC4/mu-opioid, membrane potential fluorescence; activity change, negative = inhibition, % at 10 µM; 920 compounds, 61% hits; AID 2777;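 active = rise or fall in signal beyond 3 SD of buffer-only wells in both replicate plates, either sign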;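 also: integrated kinetic ratio of fluorescence range over baseline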
HEK293 MPD ctr 2-1 – second counter-screen for TRPC6 inhibitors: parental HEK293 cells; shares compounds with TRPC6 inh; parental HEK293 membrane potential dye fluorescence; maximal acetylcholine challenge after compound addition; 920 compounds, 31% hits; signal change vs control, % at 10 µM;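 active = membrane potential signal moving either way by over 3 SD of the maximum-effect control, in both duplicate plates, meaning non-specific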
HEK293 MPD ctr-1 – parental HEK293 nonspecific activity of TRPC6 inhibitors | membrane potential signal change, % at 10 µM | shares compounds with TRPC6 inh | parental HEK293 membrane potential dye fluorescence | 920 compounds, 60% hits;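 active = membrane potential signal shifting up or down by more than 3 SD of buffer-only wells, on both duplicate plates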
HEK293 MPD ctr-2 – checks TRPC6 modulator effects in parental HEK293 cells; shares compounds with TRPC6 inh; membrane potential dye fluorescence; membrane potential signal change, % at 10 µM; 2,400 compounds, 51% hits; AID 488924;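 active = membrane potential signal moves up or down beyond 5 SD from buffer-only wells, on both duplicate plates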
HEK293 MPD ctr 2-2 – second counter-screen for TRPC6 modulators: effect in parental HEK293 cells; shares compounds with TRPC6 inh; membrane potential dye fluorescence; after compound, maximal acetylcholine stimulation; inhibition, % at 10 µM; 2,400 compounds, 14% hits; AID 488926;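 active = membrane potential signal drops by more than 5 SD from the mean control signal, in both duplicate plates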;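 also: plate controls were acetylcholine ECmax control wells for no effect and buffer only wells for full effect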
TRPC4 ctr mod – tests whether TRPC6 modulators also affect mouse TRPC4. percent change from control (negative = decrease, positive = increase), % at 10 µM. HEK293 TRPC4/mu-opioid, membrane potential fluorescence. AID 488927. 2,400 compounds, 69% hits. shares compounds with TRPC6 inh;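 active = membrane potential signal moved up or down beyond 5 SD of buffer control wells, in both duplicate plates, actives on both sides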;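 also: plate controls were assay buffer wells for no effect and DAMGO maximal-effect wells for full effect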
TRPC4 ctr inh 2 – second check of whether TRPC6 modulators also affect mouse TRPC4 | shares compounds with TRPC6 inh | HEK293 TRPC4/mu-opioid, membrane potential dye fluorescence; stimulated with maximal-effect DAMGO | inhibition, % at 10 µM | 2,400 compounds, 55% hits | AID 488928;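 active = drop in membrane potential signal beyond 5 SD of the control wells in both duplicate plates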;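 also: TRPC4 counter screen for TRPC6 hits run under conditions tuned for TRPC6 not TRPC4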
TRPC6 inh conf – mouse TRPC6 inhibitor confirmation; shares compounds with TRPC6 inh; HEK293-TRPC6, membrane potential dye, ACh-evoked depolarization; inhibition, % at 10 µM; 3,300 compounds, 43% hits;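 active = fluorescence ratio falls more than 5 SD below the full-stimulation control mean, in both duplicate runs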;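 also: integrated fluorescence ratio of peak minus minimum over baseline after agonist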
TRPC6 act confirm – confirmation of mouse TRPC6 activators | shares compounds with TRPC6 inh | HEK293-TRPC6 membrane potential dye fluorescence, FDSS | AID 488961 | activation, % at 10 µM | 2,800 compounds, 11% hits;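 active = ratio signal rise beyond 5 SD above unstimulated control wells' mean, seen in both duplicate runs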;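 also: plate controls were buffer EC0 wells for no effect and acetylcholine ECmax response for full effect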
Starred values were filed as active, the others as inactive; i = inactive; . = no result given; ! = not active in a repeat. Hits are enriched below; roughly 2.3% of the tested compounds scored in any of these assays.

SMILES	TRPC4 block	TRPC4 PAM	TRPC6 inh	TRPC6 act	TRPC4 act	HEK293 MPD ctr-2	HEK293 MPD ctr 2-2	TRPC4 ctr mod	TRPC4 ctr inh 2	TRPC6 inh conf	TRPC6 act confirm	others
CCN(CC)Cc1cc(Nc2ccnc3cc(Cl)ccc23)ccc1O	i	i	-5.7*!	i	i	-184%*	i	-34%*	52%*	i	i
COc1cc(CNCc2ccc(C)cc2)cc(OC)c1OC	i	i	i	i	i	.	.	.	.	.	.
CC1CCCCN1c1ccc(N)cc1C(N)=O (centres undefined)	i	i	i	i	i	.	.	.	.	.	.
COc1cc(NC(=O)CSc2nc(C)c(C)c(C)n2)cc(OC)c1	i	i	i	i	i	.	.	.	.	.	.
CCCCc1ccc(-c2csc(/C(C#N)=C\c3ccc(C)o3)n2)cc1	i	i	-8.4*	i	i	.	.	.	.	i	.	TRPC4 spec 2=i;TRPC4 spec=i;HEK293 MPD ctr 2-1=i;HEK293 MPD ctr-1=i
O=C(CN1CC[n+]2c(-c3ccccc3)csc21)c1ccc(Br)cc1	i	i	i	i	i	.	.	.	.	.	.
COc1cc(/C=C2/SC(=S)N(CC3CCCO3)C2=O)ccc1O (centres undefined)	i	i	i	16*	i	212%*	i	89%*	i	i	40%*
O/C(=C\c1nc2ccccc2nc1/C=C(\O)c1ccccc1)c1ccccc1	i	i	i	13*	i	268%*	i	i	i	i	i
Cc1cc(C(F)(F)F)n2nc(-c3cccs3)cc2n1	i	i	i	i	i	.	.	.	.	.	.
Cc1c(C)n(Cc2ccccc2)c2ccc(C(=O)OCCN(C)C)cc12	i	i	-6*	i	i	i	i	i	72%*	56%*	i
Cc1ccc(C)c(N(CC(=O)N/N=C/c2ccc(-c3ccc([N+](=O)[O-])cc3)o2)S(=O)(=O)c2ccccc2)c1	i	i	i	i	i	.	.	.	.	.	.
CCN(CC)S(=O)(=O)c1ccc(N2CCOCC2)c(NC(=O)C23CC4CC(CC(Cl)(C4)C2)C3)c1	i	i	-6.4*	i	i	164%*	i	i	i	38%*	.
CCOC(=O)c1[nH]c2ccc(F)cc2c1NC(=O)CN1CCN(C/C=C/c2ccccc2)CC1	i	i	-12*	i	i	.	.	.	.	88%*	i	TRPC4 spec 2=40%*;TRPC4 spec=-21%*;HEK293 MPD ctr 2-1=i;HEK293 MPD ctr-1=-246%*
CCCC[n+]1ccc(-c2nc3ccc([N+](=O)[O-])cc3[nH]2)cc1	i	i	-6.8*	i	i	.	.	.	.	73%*	i	TRPC4 spec 2=56%*;TRPC4 spec=-17%*;HEK293 MPD ctr 2-1=-90%*;HEK293 MPD ctr-1=-262%*
NCCCCCc1nnc(SCc2cccc(Cl)c2)o1	i	i	-6.8*	i	i	.	.	.	.	i	i	TRPC4 spec 2=i;TRPC4 spec=-0.3%*;HEK293 MPD ctr 2-1=i;HEK293 MPD ctr-1=0.8%*
COc1cc(/C=C2\SC(=O)N(CCN)C2=O)ccc1OS(=O)(=O)c1cc(C)ccc1C	i	i	-7.2*	i	i	.	.	.	.	i	i	TRPC4 spec 2=i;TRPC4 spec=i;HEK293 MPD ctr 2-1=i;HEK293 MPD ctr-1=i
O=C(c1ccc(Cn2cc(Cl)cn2)o1)N1CCN(Cc2ccc3c(c2)OCO3)CC1	i	i	-5.7*	i	i	98%*	i	18%*	i	40%*	.
Cc1cc(CSC(=N)N)c(CSC(=N)N)cc1C	i	i	-6.8*	i	130*	-264%*	58%*	-36%*	i	47%*	i
c1ccc(Cn2nnc3cnccc32)cc1	-5*	i	-8.1*	i	i	.	.	.	.	i	i	TRPC4 spec 2=i;TRPC4 spec=i;HEK293 MPD ctr 2-1=i;HEK293 MPD ctr-1=i
C=CCc1cccc(CNc2nc3ccccc3n2C(C)C)c1O	i	i	i	i	i	.	.	.	.	.	.
CC(=O)Nc1ccc(NC(=O)CSc2nnc(C)c(=O)n2N)cc1	i	i	i	i	i	.	.	.	.	.	.
Cc1c(O)c(CN2CCCCC2)cc2c1oc(=O)c1ccccc12	i	i	i	i	i	.	.	.	.	.	.
COc1cccc(CNC(=O)c2ccncc2)c1	i	i	i	i	i	.	.	.	.	.	.
CCN(CC)CCOC(=O)C1c2ccccc2Oc2ccccc21	i	i	-10*	i	i	.	.	.	.	81%*	.	TRPC4 spec 2=i;TRPC4 spec=7.9%*;HEK293 MPD ctr 2-1=28%*;HEK293 MPD ctr-1=6.7%*
C=CC[C@]12CC=CC(=O)[C@@]1(O)O[C@H](c1ccc(OC)c(OC)c1)[C@H]2C	i	i	i	i	i	.	.	.	.	.	.
OCC[C@@H]1C[C@H](O)[C@@H](O)[C@]2(CCc3ccccc3CO2)O1	i	i	i	i	i	.	.	.	.	.	.
C=CCN1C2CCCC1CC(NC(=O)Nc1cccc(C(C)=O)c1)C2 (centres undefined)	i	i	-5.4*	i	i	i	i	i	i	85%*	.
